Measured values published in ChEMBL document CHEMBL4339193, “Phenotypic Screening-Based Identification of 3,4-Disubstituted Piperidine Derivatives as Macrophage M2 Polarization Modulators: An Opportunity for Treating Multiple Sclerosis” (J Med Chem, 2019).
The source made the active and inactive calls. The calls are words filed in the database; no cut-off is given here.

Columns and labels:
BMDM [1] = experiment: Antiinflammatory activity in LPS-induced C57BL/6J mouse BMDM cells assessed as suppression of M1 macrophage-stimulated Th1 cell population by measuring decrease in IFNgamma level at 300 nM measured after 48 hrs by ELISA; assay type: functional, cell-based
Summary of the method: (§1)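 Supernatant collected from the 72 h coculture of CFSE-labelled naïve CD4+ T cells (anti-CD3/anti-CD28, 500 ng/ml each, 1:1) with BMDMs pretreated 48 h with 50 ng/ml LPS plus 300 nM compound. IFN-γ or IL-17A quantified by ELISA. Mean ± SEM, at least three independent experiments.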

RAW264.7 [2] = experiment: Modulation of M2 polarization in mouse RAW264.7 cells assessed as up regulation of MRC1 mRNA expression at 300 nM measured after 24 hrs by qRT-PCR analysis; assay type: functional, cell-based
Mus musculus [3] = experiment: (§2) Inhibition of M1 polarization in C57BL/6J mouse model of MOG (35 to 55 residues)/pertussis toxin/complete Freund's adjuvant-induced experimental allergic encephalomyelitis assessed as CD86 level in draining lymph nodes at 200 mg/kg, ig administered daily starting from 7 days post-immunization measured after 13 to 19 days post-immunization by flow cytometry analysis (reference value: 18.4%); assay type: functional; design: scale not given: the % may be the effect or the level left
Summary of the method: (§3)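 MOG35-55/CFA EAE mice were dosed daily in saline from day 7 and sampled between days 13 and 19. Cells came from spleen and dLN by mechanical dissociation and from CNS by collagenase IV/Percoll. They were stained for F4/80 with CD206 (M2) or CD86 (M1), and each was read by flow cytometry as a percentage of total F4/80+ macrophages.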

[4] = Oral bioavailability in Sprague-Dawley rat at 50 mg/kg administered as single dose via gavage by LC/MS analysis; assay type: ADME, organism-based; conditions: in vivo
[5] = Ratio of AUC (0 to t) to AUC (0 to infinity) in Sprague-Dawley rat at 50 mg/kg, po administered as single dose via gavage; assay type: ADME, organism-based; conditions: in vivo
BMDM [6] = experiment: Inhibition of LPS-induced M1 polarization in C57BL/6J mouse BMDM cells assessed as down regulation of Mcp1 mRNA expression at 300 nM measured after 24 hrs by qRT-PCR analysis; assay type: functional, cell-based
Summary of the method: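 BMDMs pre-incubated 24 h with 50 ng/ml LPS to induce M1, then treated 24 h with 300 nM compound. Total RNA extracted with Trizol; Mcp1, Inos and Cd86 mRNA measured by qRT-PCR. Mean ± SEM.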

Mus musculus [7] = experiment: (§4) Antiinflammatory activity in C57BL/6J mouse model of MOG (35 to 55 residues)/pertussis toxin/complete Freund's adjuvant-induced experimental allergic encephalomyelitis assessed as TH17 cell population in spinal cord by measuring IL17 level at 200 mg/kg, ig administered daily starting from 7 days post-immunization measured after 14 to 21 days post-immunization by flow cytometry analysis (reference value: 7.7%); assay type: functional
Summary of the method: (§5)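 EAE induced with MOG35-55 (2 mg/ml in PBS) emulsified in CFA containing 4 mg/ml heat-killed M. tuberculosis H37Ra, injected s.c. into the neck and both hindlegs. Drug in saline daily from day 7. Between days 13 and 19, CNS mononuclear cells were taken by collagenase IV digestion and a 70%/30% Percoll gradient. Cells were restimulated 5 h with brefeldin A 2 µg/ml, PMA 0.1 µg/ml and ionomycin 0.5 µg/ml, stained for surface CD4, fixed and permeabilised, then stained intracellularly for IFN-γ/IL-17A. Analysed by flow cytometry; n=4 mice per group.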

BMDM [8] = experiment: Antiinflammatory activity in LPS-induced C57BL/6J mouse BMDM cells assessed as suppression of M1 macrophage-stimulated Th17 cell population by measuring decrease in Il17 level at 300 nM measured after 48 hrs by ELISA; assay type: functional, cell-based; summary of the method: as §1
BMDM [9] = experiment: Inhibition of LPS-induced M1 polarization in C57BL/6J mouse BMDM cells assessed as down regulation of CD86 expression at 300 nM measured after 24 hrs by FACS analysis; assay type: functional, cell-based
Summary of the method: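 BMDMs pretreated with 50 ng/ml LPS for 24 h, then given compound (300 nM, or a range of concentrations) for 24 h. Stained for F4/80 and CD86; % CD86+F4/80+ cells read by flow cytometry. Mean ± SEM, at least three independent experiments.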

RAW264.7 [10] = experiment: Modulation of M2 polarization in mouse RAW264.7 cells assessed as up regulation of IL13 mRNA expression at 300 nM measured after 24 hrs by qRT-PCR analysis; assay type: functional, cell-based
BMDM [11] = experiment: Modulation of M2 polarization in C57BL/6J mouse BMDM cells assessed as up regulation of Fizz1 mRNA expression at 300 nM measured after 24 hrs by qRT-PCR analysis; assay type: functional, cell-based
Summary of the method: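 BMDMs treated 24 h with 300 nM compound at 37 °C, 5% CO2. Trizol RNA extraction, then qRT-PCR for Arg1, Mrc1 and Fizz1 mRNA. Mean ± SEM.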

Mus musculus [12] = experiment: as §4, with “TH1” for “TH17”, “IFNgamma” for “IL17”, “22.3%)” for “7.7%)”; assay type: functional; summary of the method: as §5
RAW264.7 [13] = experiment: Modulation of M2 polarization in mouse RAW264.7 cells assessed as up regulation of PPARGC1A mRNA expression at 300 nM measured after 24 hrs by qRT-PCR analysis; assay type: functional, cell-based
Mus musculus [14] = experiment: as §2, with “spleen” for “draining lymph nodes”, “11.8%)” for “18.4%)”; assay type: functional; design: scale not given: the % may be the effect or the level left; summary of the method: as §3
[15] = molecular target: Signal transducer and activator of transcription 3 (Mus musculus) (UniProt P42227); experiment: Stimulation of STAT3 phosphorylation at Y705 residue in mouse RAW264.7 cells at 300 nM measured after 4 to 24 hrs by Western blot analysis; assay type: cell-based
Signal transducer and activator of transcription 3 (Mus musculus), sequence (P42227 whole entry): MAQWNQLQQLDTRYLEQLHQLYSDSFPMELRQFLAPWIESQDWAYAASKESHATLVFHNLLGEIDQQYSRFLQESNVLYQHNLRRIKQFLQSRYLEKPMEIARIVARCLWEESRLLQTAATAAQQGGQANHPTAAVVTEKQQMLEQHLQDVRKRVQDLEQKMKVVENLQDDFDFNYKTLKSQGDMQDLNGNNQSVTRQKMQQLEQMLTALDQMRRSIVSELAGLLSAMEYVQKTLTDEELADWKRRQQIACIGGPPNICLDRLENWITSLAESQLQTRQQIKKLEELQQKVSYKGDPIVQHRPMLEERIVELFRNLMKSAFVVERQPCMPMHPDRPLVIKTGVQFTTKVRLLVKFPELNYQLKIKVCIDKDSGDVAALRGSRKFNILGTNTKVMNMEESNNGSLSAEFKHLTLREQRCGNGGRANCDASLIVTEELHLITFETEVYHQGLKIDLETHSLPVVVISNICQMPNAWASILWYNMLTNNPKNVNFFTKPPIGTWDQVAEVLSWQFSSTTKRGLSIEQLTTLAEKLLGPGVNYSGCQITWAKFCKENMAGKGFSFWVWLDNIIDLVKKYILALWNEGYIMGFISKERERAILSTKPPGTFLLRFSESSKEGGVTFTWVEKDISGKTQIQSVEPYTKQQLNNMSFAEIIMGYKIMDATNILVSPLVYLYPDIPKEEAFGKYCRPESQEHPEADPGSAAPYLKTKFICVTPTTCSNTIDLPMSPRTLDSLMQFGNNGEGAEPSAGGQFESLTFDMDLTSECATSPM
Summary of the method: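 Cell lysates separated by SDS-PAGE, transferred to PVDF and probed for Akt, p-Akt(308), p-Akt(473), Stat3, p-Stat3(Y705), Stat6 and p-Stat6; ECL detection, GAPDH as loading control.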

Mus musculus [16] = experiment: Antiinflammatory activity in C57BL/6J mouse model of MOG (35 to 55 residues)/pertussis toxin/complete Freund's adjuvant-induced experimental allergic encephalomyelitis assessed as reduction in demyelination in spinal cord at 200 mg/kg, ig administered daily starting from 7 days post-immunization measured after 14 days post-immunization by LFB staining based microscopic analysis; assay type: functional, organism-based
Summary of the method: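 EAE mice dosed daily in saline from day 7 were perfused with PBS and fixed in 4% PFA on day 14; spinal cords were taken. For LFB, frozen OCT sections sat 3 h in 0.1% Luxol Fast Blue at 56-60°C, were differentiated in 0.05% lithium carbonate for 10-12 s, cleared in 70% ethanol, dehydrated and mounted. For H&E, paraffin sections were stained to assess inflammation.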

Cl.Cn1ncc(Cl)c1-c1ccc(C(=O)N[C@@H]2CNCC[C@H]2c2cccc(F)c2)cc1
Activity (BMDM [1]): Active | Activity (RAW264.7 [2]): Active | Activity (Mus musculus [3]): 11.5% | bioavailability [4]: 50.6% | Ratio AUC [5]: 98.425% | inhibition (BMDM [6]): Active | Activity (Mus musculus [7]): 4.5% | Activity (BMDM [8]): Active | inhibition (BMDM [9]): Active | Activity (RAW264.7 [10]): Active | Activity (BMDM [11]): Active | Activity (Mus musculus [12]): 11.4% | Activity (RAW264.7 [13]): Active | Activity (Mus musculus [14]): 6.9% | Activity [15]: Active | Activity (Mus musculus [16]): Active
